Sampled rows, rich in hits. Any-hit rate of the full collection: about 0.99%.
Tn6 DDE FP: inhibitors of Tn6 peptide binding to fibrin DD(E), primary screen, biochemical, fluorescence polarization, human fibrin, Tn6 probe; Fibrinogen beta chain (Homo sapiens), P02675; actives 0.21% (n = 370,000); inhibition, % at 8.3 µM; Fibrin DD(E) TRITC-Tn6 fluorescence polarization displacement;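 active = inhibition above a per-campaign cutoff: mean of compounds within control limits plus 3 SD, cut at about 15% in these data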;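 also: 0% = median of all compound wells on the plate and 100% = blocking peptide control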
Target sequence (P02675 whole entry, looked up): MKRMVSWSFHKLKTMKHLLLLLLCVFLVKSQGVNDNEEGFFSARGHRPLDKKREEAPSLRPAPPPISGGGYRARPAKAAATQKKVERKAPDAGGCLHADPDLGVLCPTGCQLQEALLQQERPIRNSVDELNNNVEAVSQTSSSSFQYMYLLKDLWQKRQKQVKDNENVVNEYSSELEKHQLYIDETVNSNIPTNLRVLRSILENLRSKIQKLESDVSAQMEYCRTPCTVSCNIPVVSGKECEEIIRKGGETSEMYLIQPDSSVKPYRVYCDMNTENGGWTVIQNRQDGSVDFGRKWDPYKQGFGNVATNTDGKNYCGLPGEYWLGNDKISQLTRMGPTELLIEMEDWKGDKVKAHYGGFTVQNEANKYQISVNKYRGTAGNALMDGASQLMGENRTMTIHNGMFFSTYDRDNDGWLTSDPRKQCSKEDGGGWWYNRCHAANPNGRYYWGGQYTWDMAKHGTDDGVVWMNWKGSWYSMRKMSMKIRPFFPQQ
ABCG2 block: ABCG2 efflux pump inhibitors, primary screen, multiplex with ABCB1, IgMXP3 cells, flow cytometry; Broad substrate specificity ATP-binding cassette transporter ABCG2 (Homo sapiens), Q9UNQ0; JC-1 efflux; inhibition, % at 6.6 µM; actives 0.1% (n = 190,000);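 active = inhibition above 80%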;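 also: 0% = DMSO and 100% = nicardipine control wells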
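Test system: IgMXP3 cells (ABCG2) mixed with DDAO far-red-labelled CCRF-Adr cells (ABCB1). Reagent: JC-1 transporter substrate. Compound dosing: single test compound dose, 6.6 µM final. Times: 10 min compound exposure, 25 °C. Detection: flow cytometry of retained JC-1 fluorescence. Read-out basis: efflux inhibition in percent versus controls. Controls: nicardipine and DMSO wells.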
GRK2 inh: compounds blocking aptamer binding on GRK2 – biochemical, human GRK2, bead flow cytometry, HTS, primary screen | Beta-adrenergic receptor kinase 1 (Homo sapiens), P25098 | FAM-aptamer displacement from GRK2 | inhibition of aptamer binding, % at 10 µM | actives 0.59% (n = 330,000) | AID 488847, 2010;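 active = inhibition of aptamer binding above 40%, roughly 3 SD of noise, on plates passing a quality check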;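 also: median bead fluorescence of bound FAM aptamer so fluorescent compounds give negative values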
Tn7 DDE FP: inhibitors of Tn7 peptide binding to fibrin DD(E), primary screen, biochemical, fluorescence polarization, human fibrin, Tn7 probe; Fibrinogen beta chain (Homo sapiens), P02675; FP displacement of FITC-Tn7 peptide from fibrin DD(E); 0% = median of compound wells per plate; inhibition, % at 8.3 µM; actives 0.13% (n = 370,000); AID 720508, 2013;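 active = inhibition above the mean of compounds falling within the control limits plus 3 SD of them, cut at about 14% in these data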;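 also: 0% = plate median of compound wells and 100% = 10 µM Aha-Tn7 peptide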
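Test system: human clot-derived fibrin DD(E) complex / Quantity: 2 µM final DD(E) protein / Incubation: 10 min plus 3 h, room temperature / Measured by: fluorescence polarization / Benchmarks: high control of 10 µM Aha-Tn7 peptide / Replicates: singlicate testing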
ABCB1 block: ABCB1 efflux pump inhibitors, primary screen, cell-based, multiplex, flow cytometry, ABCG2 counter-screen; ATP-dependent translocase ABCB1 (Homo sapiens), P08183; CCRF-Adr cells, JC-1 efflux; inhibition, % at 6.6 µM; actives 0.067% (n = 190,000); in the data active = inhibition above about 40%;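 also: 0% = vehicle and 100% = reference inhibitor; higher value means more JC-1 retained so stronger ABCB1 efflux block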
Insulin prom up: insulin promoter activators in MIN6 cells, imaging, high-content screening, mouse beta cells; MIN6 insulin promoter-GFP reporter; active compounds read high; z-score at 5 µM; actives 0.3% (n = 190,000);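 active = z-score above 3 at 5 µM with at least 500 cells counted in the well; inconclusive = wells under 500 cells, flagged as cytotoxic or low count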
GRK2 CP1: GRK2 aptamer-displacing inhibitors, retest, confirmation, biochemical, cherry pick 1, bead flow cytometry. shares compounds with GRK2 inh. bead-bound GRK2, FAM-aptamer displacement. aptamer displacement, % at 10 µM. actives 4% (n = 2,000). AID 504451, 2011;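 active = aptamer displacement above 40%, near three times the noise of non-fluorescent compounds, on plates passing quality checks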;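 also: negative values mostly reflect intrinsic compound fluorescence rather than true enhancement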
FAM quench CP1: counter-screen for GRK2 aptamer inhibitors: fluorescent aptamer quenchers | Carboxyfluorescein RNA aptamer on beads, flow cytometry quenching; active compounds read low | 2,000 tested, under 10 active | fluorescence response (% of DMSO), % at 10 µM | shares compounds with GRK2 inh;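 active = compounds that quench the bead-bound fluorescent RNA probe, cutting fluorescence to under half of the solvent control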;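 also: counterscreen run without GRK2 so only probe quenching by compound is measured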
GRK2 CP2: GRK2 aptamer-displacing inhibitors, hit retest, confirmation, biochemical, cherry pick 2, bead flow cytometry; bead-bound GRK2, FAM-aptamer displacement; inhibition of aptamer binding, % at 10 µM; shares compounds with GRK2 inh; AID 504782, 2011; 360 tested, under 10 active;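 active = inhibition of aptamer binding above 40%, about triple the noise seen with nonglowing compounds, on plates passing quality control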;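 also: negative values mostly come from compounds that fluoresce themselves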
FAM quench CP2: quenches fluorescent RNA aptamer, GRK2 hit artifact | shares compounds with GRK2 inh | carboxyfluorescein RNA aptamer beads, flow cytometry quenching; active compounds read low | fluorescence response vs DMSO, % at 10 µM | 360 tested, under 10 active | AID 588494;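 active = response vs DMSO under 50%, meaning signal dropped by over half, treated as fluorescence quencher; inconclusive = no clear call, values can overlap the other calls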;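 also: labelled aptamer on streptavidin beads without GRK2 as a quench counter-screen; 100% = bead fluorescence of DMSO wells and lower means quenching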
* marks the source's active call; other numbers are inactive results; ? = inconclusive; . = no result given.

SMILES | Tn6 DDE FP | ABCG2 block | GRK2 inh | Tn7 DDE FP | ABCB1 block | Insulin prom up | GRK2 CP1 | FAM quench CP1 | others
CNC(=O)c1ccsc1NC(=O)CCS(=O)(=O)c1ccc(Cl)cc1 | -3 | . | 1 | -1 | . | . | . | .
Cc1ccc(S(=O)(=O)N2CCN(C(=O)c3cc4c(s3)CCCC4)CC2)c(C)c1 | 4 | . | 49* | -5 | . | . | 0 | 99
O=C(NCc1ccc(Cl)cc1)c1cc(S(=O)(=O)N2CCCCC2)c[nH]1 | 1 | . | 43* | -6 | . | . | 2 | 96
CCCCC(=O)Nc1ccc(C(=O)NCC2COc3ccccc3O2)cc1 (centres undefined) | 1 | . | . | -4 | . | . | . | .
CC(C)(N[C@@H](Cc1c[nH]c2ccccc12)C(=O)NCCCc1ccccc1)C(=O)NCc1ccccc1 | 9 | . | . | -4 | . | . | . | .
CCOC(=O)CC1C(=O)NCCN1S(=O)(=O)c1ccc(OC)cc1 (centres undefined) | 6 | 1 | 0 | -6 | 0 | -0.32 | . | .
COc1cccc(NS(=O)(=O)c2c(C)n(C)c(=O)n(C)c2=O)c1 | 0 | 0 | 84* | -8 | 0 | 0.22 | 17 | 97
O=C(Nc1ccc(Cl)c(Cl)c1)c1cccc2c1-c1ccccc1C2=O | 1 | . | . | -9 | . | . | . | .
CC(=O)Nc1sc(N/N=C\c2ccc(O)cc2)nc1-c1cccs1 | -4 | . | 81* | -3 | . | 0.07 | 1 | 106
CCOc1cc(NC(=O)c2ccccc2OC)c(OCC)cc1NC(=O)c1ccccc1 | 6 | . | 1 | -4 | . | . | . | .
COc1cc(NC(C(=O)Nc2cccc(C(C)=O)c2)c2ccccc2)cc(OC)c1OC (centres undefined) | 4 | 7 | 76* | -6 | 1 | 0.56 | . | . | GRK2 CP2=13;FAM quench CP2=105
COc1ccc(Cc2nnc(NN)[nH]c2=O)cc1OC | -5 | . | 0 | -5 | . | . | . | .
COCCNC(=O)c1ccccc1N(Cc1ccccc1)S(=O)(=O)c1ccc(C)cc1 | -2 | 1 | 15 | 4 | 0 | -0.87 | -1 | 99
O=C1CC(N(Cc2ccc3c(c2)OCO3)C(=O)Nc2ccc(F)cc2)C(=O)N1c1ccccc1 (centres undefined) | 2 | 4 | 0 | 2 | 1 | 0.56 | . | .
C[n+]1c2n(c3ccccc31)N=C(c1cc(C(C)(C)C)c(O)c(C(C)(C)C)c1)CS2 | 2 | 2 | 64* | -8 | 1 | ? | -1 | 101
COC(=O)[C@@H]1C(c2c(OC)cc(OC)cc2OC)=NO[C@H]1C(=O)OC | -3 | -1 | 0 | 6 | 0 | -0.82 | . | . | GRK2 CP2=-2;FAM quench CP2=99
COc1ccc([C@H]2CC(=O)C=C(c3ccc(Cl)c(Cl)c3)C2)cc1 | -2 | . | 3 | 8 | . | . | . | .
C[C@H]1CCCC(=O)N[C@@H](c2ccccc2)[C@@H](C)CCCC(=O)N[C@H]1c1ccccc1 | -4 | . | . | 1 | . | . | . | .
Cc1cc(-c2nc(-c3ccncc3)no2)ccc1[N+](=O)[O-] | -7 | . | 25 | -5 | . | . | 0 | 102
COC(=O)C1CC(c2c(OC)cc(OC)cc2OC)=NO1 (centres undefined) | -7 | 3 | 0 | -1 | 1 | . | . | . | GRK2 CP2=17;FAM quench CP2=99
COc1ccc(S(=O)(=O)NCc2ccc3c(c2)OCO3)cc1C | 2 | 0 | 71* | -2 | 0 | . | 0 | 100
CCCNS(=O)(=O)c1ccc(CCC(=O)N2CCOCC2)cc1 | 1 | 1 | 61* | -1 | 0 | -0.32 | -13 | 96
Cc1cccc(NC(=O)CCS(=O)(=O)c2cccc3nsnc23)c1C | 0 | 1 | 3 | 3 | 0 | 0.31 | . | . | GRK2 CP2=13;FAM quench CP2=101
COc1cc(NS(=O)(=O)c2ccc3c(c2)C(C)(C)C(=O)N3C)cc(OC)c1 | 0 | . | 44* | -8 | . | . | 4 | 99
CCn1nc(NC(=O)C(C)(C)C)c2cc3cccc(C)c3nc21 | 5 | . | 50* | -3 | . | . | 2 | 102
SMILES | Tn6 DDE FP | ABCG2 block | GRK2 inh | Tn7 DDE FP | ABCB1 block | Insulin prom up | GRK2 CP1 | FAM quench CP1 | others
CCN(CC)C(=O)Cc1cc(C(=O)O)c2ccccc2n1 | -3 | 1 | 29 | 1 | 1 | 0.63 | -8 | 104
Cc1ccc(CN2CCCCC(NC(=O)c3ccc4ccccc4c3)C2=O)cc1 (centres undefined) | -1 | . | . | 10 | . | . | . | .
COc1ccccc1N1CCN(C(=O)CSc2nc3ccccc3[nH]2)CC1 | 2 | 8 | 96* | 3 | 1 | -0.62 | -28 | 103
COc1ccc(-n2cc(COC(=O)NCCc3ccccc3)nn2)cc1 | 2 | . | . | -2 | . | . | . | .
CC(=O)N/C(=N/c1nc(C)cc(C)n1)Nc1cccc(C)c1C | -3 | . | 17 | 4 | . | . | 0 | 98
Cc1[nH]c2ccccc2c1NC(=O)CN1CCN(c2cccc(C(F)(F)F)c2)CC1 | -5 | 4 | 74* | 3 | 0 | -0.88 | -4 | 98
COc1ccccc1CN1C[C@@H]2C[C@@H](c3ccc(C)cc3)N3CCC[C@@]23C1=O | -5 | 2 | 0 | -5 | 1 | 0.1 | . | .
COc1cc2c(cc1OC)C(C)N(S(=O)(=O)c1ccc(C)cc1)CC2 (centres undefined) | 1 | . | 49* | -2 | . | . | -10 | 94
NC(=O)CC(NC(=O)Cc1ccc(Cl)cc1)c1ccc(NC2CCCCC2)c([N+](=O)[O-])c1 (centres undefined) | 0 | . | 2 | 8 | . | 0.06 | . | .
CCCCCCc1cc2cc(C(=O)Nc3ccccc3OC)c(=O)oc2cc1O | -4 | -2 | 0 | -12 | -1 | -0.3 | . | .
Cc1ccsc1C(=O)N1CCCC(CO)(Cc2ccccc2)C1 (centres undefined) | -6 | . | 45* | -9 | . | . | . | . | GRK2 CP2=-9;FAM quench CP2=98

Assay outcomes from PubChem BioAssay.
